From PubChem BioAssay
Inconclusive results are not listed.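 Rule for the calls, unless noted: active = RAM network inhibition above 8.4% in each of two replicates, 3 SD over the compound average; inconclusive = above 8.4% inhibition in only one replicate; inactive = 8.4% inhibition or less in each replicate.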

Columns and labels:
[1] = S. cerevisiae growth inhibition in permissive medium (OD615), pilot counter-assay for S. cerevisiae lifespan shortening project, permissive growth control (AID 705;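 active = growth inhibition above 25% in both replicates, a cutoff set 3 SD above the mean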); conditions: OD615, 24 h, at 10 µM, stronger effect = higher value
How it was run: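 System: S. cerevisiae with engineered DeaD lifespan system. Medium: SC raffinose/galactose permissive medium. Doses: single compound dose of 10 µM, 0.25% DMSO final. Schedule: 24 h exposure, 30 °C. Measured by: OD615 turbidity read. Read-out: growth inhibition.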

[2] = S. cerevisiae growth inhibition in restrictive medium, OD615, pilot screen, restrictive growth control, yeast lifespan reduction project (AID 706;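 active = growth inhibition above a set limit, 3 SD over mean compound inhibition, in both replicates, cut at about 43% in these data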;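 note: modified DeaD lifespan yeast strain shifted to restrictive glucose medium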); conditions: OD615, 48 h, at 10 µM, stronger effect = higher value
How it was run: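 Assay system – genetically modified Saccharomyces cerevisiae, DeaD replicative lifespan assay strain · Medium – CSMM-D glucose medium · Doses – 10 µM compound, 0.25% DMSO · Times – 4 h pre-incubation, 48 h exposure at 30 °C · Signal – optical density at 615 nm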

[3] = doxorubicin toxicity protection in MRP-1 cells – H69AR cells, CellTiter-Glo, duplicate, MRP-1 activator project, pilot screen (AID 807;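 active = viability increase at or above a cutoff of the median across tested compounds plus 3 SD, cut at about 8.5% in these data, passing the limit was not always enough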;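 note: compound pretreatment 18-22 h then 72 h combined with doxorubicin; 0% = doxorubicin alone and 100% = vehicle without doxorubicin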); conditions: H69AR viability with doxorubicin, CellTiter-Glo luminescence; at 10 µM; stronger effect = higher value
[4] = viability of HCT116 without oncogenic beta-catenin – human colon tumor cells, pilot screen (AID 823;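 active = cell viability at or below a set limit in both duplicate runs, the limit being the all-compound median minus 4 SD, cut at about 23% in these data, passing the limit was not always enough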;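 note: 0% = wells killed by 20 µM Hyamine and 100% = untreated DMSO cell wells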); conditions: HCT116 beta-catenin knockout viability, CellTiter-Glo, 60 h; at 10 µM; stronger effect = lower value
[5] = viability of PTEN-null HCT116 cells – cell-based, HCT116 clonal line, CellTiter-Glo, pilot screen (AID 824;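 active = viability at or below 27.92% in each of two runs, the all-compound median minus 4 SD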;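 note: 0% = 20 µM Hyamine control and 100% = vehicle cell control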); conditions: HCT116 PTEN-deleted viability, 60 h, at 10 µM, stronger effect = lower value
[6] = RAM pathway blockade in budding yeast – dse1pr::URA3 reporter, 5-FOA selection, pilot screen (AID 869;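 active = inhibition over a set limit, the all-compound mean plus 3 SD, in both replicate runs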;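 note: 0% = DMSO wells with no growth and 100% = 10 µM 1-NA-PP1 with full growth; RAM network block rescues cells from 5-FOA so hits raise OD615 growth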); conditions: S. cerevisiae dse1pr::URA3 5-FOA growth, OD615, 2 d; at 10 µM; stronger effect = higher value; strain carries analog-sensitive mutant Cbk1 kinase
[7] = RAM signaling pathway blockade in yeast – S. cerevisiae, Pdr1DBD-CYC8 efflux-inhibited sensitized strain, primary screen (AID 1298);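 note: 0% = DMSO untreated cells without growth and 100% = 10 µM 1-NA-PP1 full growth; higher means more yeast growth rescued from 5-FOA killing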; conditions: S. cerevisiae cbk1-as DSE1-URA3 strain, 5-FOA growth OD615, 2 d; at 50 µM; stronger effect = higher value

Cc1cc(C)cc(-c2nc(-c3ccncc3)no2)c1
inactive: growth inhibition [1] 0.275% | growth inhibition [2] 15.9% | viability increase [3] 3.69% | viability [4] 91.1% | viability [5] 92% | inhibition [6] 1.11% | RAM network inhibition [7] 5.99%

COCCOC(=O)C1=C(C)NC2=C(C(=O)CCC2)C1c1ccc2c(c1)OCO2 (stereo not drawn)
inactive: growth inhibition [1] -3.56% | growth inhibition [2] -17.8% | viability increase [3] -2.23% | viability [4] 93.9% | viability [5] 93% | inhibition [6] 1.08% | RAM network inhibition [7] 0.14%

CC(=O)c1ccc(OCC(O)CN2CCN(Cc3ccccc3)CC2)cc1 (stereo not drawn)
inactive: growth inhibition [1] -6.49% | growth inhibition [2] 4.36% | viability increase [3] -1.36% | viability [4] 101% | viability [5] 92.1% | inhibition [6] -0.305% | RAM network inhibition [7] 0.94%

CCOC(=O)CN1CC23C=CC(O2)C(C(=O)Nc2ccc4c(c2)OCO4)C3C1=O (stereo not drawn)
inactive: growth inhibition [1] -0.14% | growth inhibition [2] 3.22% | viability increase [3] -1.01% | viability [4] 107% | viability [5] 103% | inhibition [6] 2.71% | RAM network inhibition [7] 1.23%

CC(=O)c1cccc(NC(=O)c2cc(C)no2)c1
inactive: growth inhibition [1] -4.53% | growth inhibition [2] -12.4% | viability increase [3] -1.41% | viability [4] 98.9% | viability [5] 92.5% | inhibition [6] 1.26% | RAM network inhibition [7] -1.99%

O=C(NCCn1ccc2ccccc21)c1ccc(S(=O)(=O)N2CCOCC2)cc1
inactive: growth inhibition [1] 3.54% | growth inhibition [2] -8.71% | viability increase [3] -2.92% | viability [4] 101% | viability [5] 96.7% | inhibition [6] 0.33% | RAM network inhibition [7] 6.66%

COc1cccc(C(=O)NCc2cn3ccsc3n2)c1
inactive: growth inhibition [1] -16.9% | growth inhibition [2] 4.09% | viability increase [3] -1.05% | viability [4] 110% | viability [5] 92.4% | inhibition [6] 2.06% | RAM network inhibition [7] 3.48%

Cc1cc(-c2c(C)n([O-])c(C)c(C)[n+]2=O)ccc1F
inactive: growth inhibition [1] -10.8% | growth inhibition [2] -3.75% | viability increase [3] 0.1% | viability [4] 102% | viability [5] 98.2% | inhibition [6] 1.03% | RAM network inhibition [7] 0.32%

Cc1cc(NS(=O)(=O)c2ccc(NC(=O)CCCC(=O)O)cc2)nc(C)n1
inactive: growth inhibition [1] -5.33% | growth inhibition [2] -3.05% | viability increase [3] -1.07% | viability [4] 102% | viability [5] 92.2% | inhibition [6] -0.135% | RAM network inhibition [7] 3.87%

COc1cc(C(=O)N2CCN(C(=O)C(Cc3cc(C)ccc3C)NC(C)=O)CC2)cc(OC)c1OC (stereo not drawn)
inactive: growth inhibition [1] -24.3% | growth inhibition [2] -16.3% | viability increase [3] -2.13% | viability [4] 97.7% | viability [5] 88.2% | inhibition [6] 1.05% | RAM network inhibition [7] 1.42%

Cc1ccccc1CSc1nnc(-c2ccco2)n1Cc1ccco1
inactive: growth inhibition [1] 5.54% | growth inhibition [2] 10.2% | viability increase [3] -4.14% | viability [4] 82.6% | viability [5] 82.4% | inhibition [6] 0.145% | RAM network inhibition [7] 0.99%

O=C1C2CCCN2C(c2ccc(F)cc2)N1c1cccc(Cl)c1 (stereo not drawn)
inactive: growth inhibition [1] -1.56% | growth inhibition [2] 0.01% | viability increase [3] -0.91% | viability [4] 102% | viability [5] 99.6% | inhibition [6] 0.63% | RAM network inhibition [7] 2.38%

Cc1oc(-c2cccc(Cl)c2)nc1CN1CCCC(C(=O)NC(C)c2ccc3c(c2)OCCO3)C1 (stereo not drawn)
inactive: growth inhibition [1] -7.17% | growth inhibition [2] -16.3% | viability increase [3] -4.74% | viability [4] 33.7% | viability [5] 37.5% | inhibition [6] 2.46% | RAM network inhibition [7] 5.6%

CC(=O)c1ccc(-n2nncc2C)cc1
inactive: growth inhibition [1] -4.02% | growth inhibition [2] -11.6% | viability increase [3] -3.63% | viability [4] 108% | viability [5] 95.6% | inhibition [6] 0.965% | RAM network inhibition [7] 2.75%

CCCOc1ccc(S(=O)(=O)NCc2ccc(OC)cc2)cc1
inactive: growth inhibition [1] -0.685% | growth inhibition [2] -1.88% | viability increase [3] -1.41% | viability [4] 103% | viability [5] 103% | inhibition [6] 0.925% | RAM network inhibition [7] 7.26%

c1ccc(Nc2nc(N3CCOCC3)nc(N3CCOCC3)n2)cc1
inactive: growth inhibition [1] 5.75% | growth inhibition [2] 6.58% | viability increase [3] -6.19% | viability [4] 67.9% | viability [5] 67.2% | inhibition [6] 0.65% | RAM network inhibition [7] 1.44%

CC1=C(C(=O)OC2CCCCCCC2)C(c2ccc(O)cc2)NC(=O)N1 (stereo not drawn)
inactive: growth inhibition [1] -3.17% | growth inhibition [2] 4.04% | viability increase [3] -0.32% | viability [4] 73.8% | viability [5] 72% | inhibition [6] 1.85% | RAM network inhibition [7] 3.65%

COc1ccc(S(=O)(=O)Cc2ccc(C(=O)N3CCCC3)o2)cc1
inactive: growth inhibition [1] 5.75% | growth inhibition [2] -2.15% | viability increase [3] -1.61% | viability [4] 96.7% | viability [5] 91% | inhibition [6] 1.11% | RAM network inhibition [7] 4.21%

CCSC1=N/C(=C\c2ccc(C(=O)O)cc2)C(=O)S1
inactive: growth inhibition [1] -3.9% | growth inhibition [2] -3.52% | viability increase [3] -2.03% | viability [4] 95.4% | viability [5] 100% | inhibition [6] 1.83% | RAM network inhibition [7] 8.27%

Cn1c(Cn2c(=O)sc3ccccc32)nnc1SCC(=O)N1CCOCC1
inactive: growth inhibition [1] -13.2% | growth inhibition [2] -28% | viability increase [3] -1.17% | viability [4] 103% | viability [5] 99.2% | inhibition [6] 2.92% | RAM network inhibition [7] 3.55%

Cc1cccc(OCCOCCSc2ncccn2)c1
inactive: growth inhibition [1] -8.47% | growth inhibition [2] 8.79% | viability increase [3] -1.63% | viability [4] 97.9% | viability [5] 94.8% | inhibition [6] 0.99% | RAM network inhibition [7] 6.33%

COc1cccc(C2CC(c3cccc(C)c3)n3ncnc3N2)c1 (stereo not drawn)
inactive: growth inhibition [1] -9.14% | growth inhibition [2] -3.84% | viability increase [3] -2.07% | viability [4] 90% | viability [5] 90.4% | inhibition [6] 0.92% | RAM network inhibition [7] 0.74%

Cc1cc(C)nc(SCC(=O)Nc2ccc(S(=O)(=O)Nc3onc(C)c3C)cc2)n1
inactive: growth inhibition [1] -5.04% | growth inhibition [2] 14% | viability increase [3] 0.95% | viability [4] 109% | viability [5] 101% | inhibition [6] 0.88% | RAM network inhibition [7] -1.62%

CCCCCn1c(=O)[nH]c2c(c1=O)CCC2
inactive: growth inhibition [1] 2.71% | growth inhibition [2] -0.545% | viability increase [3] 1.82% | viability [4] 101% | viability [5] 100% | inhibition [6] -0.56% | RAM network inhibition [7] 0.26%
